Data: ChEMBL document CHEMBL3526151, “Reversible disulfide formation of the glutamate carboxypeptidase II inhibitor E2072 results in prolonged systemic exposures in vivo” (Drug Metab Dispos, 2012)

Assays:
[1] = Phase 1 metabolic stability in human liver microsomes assessed as compound remaining at 10 uM measured for 1 hr by LC-MS/MS analysis in absence of cofactors; assay type: ADME; details: read-out: Stability
Procedure, shortened: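 Cofactor-free controls were run for each microsomal incubation: 0.5 mg/ml liver microsomes with 10 µM compound, omitting cofactors, so that cofactor-independent degradation could be measured. Samples were taken up to 1 h, quenched with acetonitrile containing internal standard, and the percent remaining was determined by LC-MS/MS.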

[2] = Apparent volume of distribution in Sprague-Dawley rat at 0.1 mg/kg, po administered via gavage measured under fasted conditions by LC-MS/MS analysis; assay type: ADME, organism-based; design: dose 0.1 mg/kg, route oral; details: in vivo
Procedure, shortened: (§1)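 Fasted male Sprague-Dawley rats (280–330 g) received 0.1, 1, 10 or 30 mg/kg by oral gavage in 50 mM HEPES buffered saline, pH 7.4. Blood drawn at 0.25–24 h into heparin/NEM tubes; plasma analyzed by LC-MS/MS. Cmax taken as observed. AUC by linear trapezoidal rule with extrapolation by λz. Cl/F and Vd/F reported. Mean ± S.D., n = 4–9.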

[3] = AUC(0 to last) in Sprague-Dawley rat at 30 mg/kg, po administered via gavage measured under fasted conditions by LC-MS/MS analysis; assay type: ADME, organism-based; design: time 0 - last, dose 30 mg/kg, route oral; details: plasma; procedure, shortened: as §1
[4] = Oral bioavailability in Sprague-Dawley rat at 1 mg/kg administered via gavage measured under fasted conditions by LC-MS/MS analysis; assay type: ADME, organism-based; details: in vivo
[5] = Apparent volume of distribution in Sprague-Dawley rat at 10 mg/kg, po administered via gavage measured under fasted conditions by LC-MS/MS analysis; assay type: ADME, organism-based; design: dose 10 mg/kg, route oral; details: in vivo; procedure, shortened: as §1
[6] = Apparent volume of distribution in Sprague-Dawley rat at 1 mg/kg, po administered via gavage measured under fasted conditions by LC-MS/MS analysis; assay type: ADME, organism-based; design: dose 1 mg/kg, route oral; details: in vivo; procedure, shortened: as §1
[7] = Phase 1 metabolic stability in human liver microsomes assessed as compound remaining at 10 uM measured for 1 hr by LC-MS/MS analysis; assay type: ADME; details: read-out: Stability
Procedure, shortened: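 Liver microsomes (0.5 mg/ml) were incubated with 10 µM compound (final) in 100 mM potassium phosphate, pH 7.4. An NADPH-regenerating system was present: 1.3 mM NADPH, 3.3 mM glucose 6-phosphate, 3.3 mM MgCl2, 0.4 U/ml G6PDH and 50 µM sodium citrate. Runs were in duplicate, with samples taken up to 1 h and quenched with acetonitrile containing internal standard. Loss of compound was followed by LC-MS/MS.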

[8] = system: Rattus norvegicus; experiment: Analgesic activity in Sprague-Dawley rat chronic constriction injury model assessed as change in paw withdrawal latency at 10 mg/kg/day, po measured 11 days after drug treatment cessation (reference value: -2.77 +/-0.3 s); assay type: functional
[9] = Elimination half life in cynomolgus monkey at 5 mg/kg, iv administered as bolus injection by LC-MS/MS analysis; assay type: ADME, organism-based, Macaca fascicularis; design: dose 5 mg/kg, route intravenous; details: in vivo, read-out: beta t1/2 (converted)
Procedure, shortened: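 Cynomolgus monkeys (n = 3) received a nominal 5 mg/kg dose in 50 mM HEPES, TCEP-treated to prevent disulfide formation. Dosing was either an IV bolus via cephalic or saphenous vein or oral. Arterial cannula blood was collected into NEM-containing heparinized tubes for up to 9 days and analyzed by LC-MS/MS. Noncompartmental analysis gave t1/2 = 0.693/λz and F% = dose-normalized mean AUCinf p.o./i.v. ×100.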

[10] = Cmax in Sprague-Dawley rat at 10 mg/kg, po administered via gavage measured under fed conditions by LC-MS/MS analysis; assay type: ADME, organism-based; design: dose 10 mg/kg, route oral; details: in vivo
Procedure, shortened: (§2)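 Nonfasted male Sprague-Dawley rats given a single 10 mg/kg oral dose in 50 mM HEPES buffered saline, pH 7.4. Plasma collected 0.25–24 h into heparin/NEM tubes and assayed by LC-MS/MS. Noncompartmental parameters derived, including Cl/F and Vd/F. Mean ± S.D., n = 6–9.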

[11] = Apparent oral clearance in Sprague-Dawley rat at 10 mg/kg, po administered via gavage measured under fed conditions by LC-MS/MS analysis; assay type: ADME, organism-based; design: dose 10 mg/kg, route oral; details: in vivo; procedure, shortened: as §2
[12] = Tmax in Sprague-Dawley rat at 1 mg/kg, po administered via gavage measured under fasted conditions by LC-MS/MS analysis; assay type: ADME, organism-based; design: dose 1 mg/kg, route oral; details: in vivo
Procedure, shortened: (§3)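 Jugular-cannulated male Sprague-Dawley rats, 280–330 g, fasted overnight to 4 h post-dose. Single dose in 50 mM HEPES-buffered saline pH 7.4, by oral gavage or as tail-vein i.v. bolus. Blood into heparin/NEM tubes at 0–24 h. Plasma measured by LC-MS/MS; noncompartmental analysis; Tmax observed; Vd = dose/(AUCinf·λz).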

[13] = Apparent oral clearance in Sprague-Dawley rat at 30 mg/kg, po administered via gavage measured under fasted conditions by LC-MS/MS analysis; assay type: ADME, organism-based; design: dose 30 mg/kg, route oral; details: in vivo; procedure, shortened: as §1
[14] = Volume of distribution in Sprague-Dawley rat at 0.1 mg/kg, iv administered as bolus injection measured under fasted conditions by LC-MS/MS analysis; assay type: ADME, organism-based; design: dose 0.1 mg/kg, route intravenous; details: in vivo; procedure, shortened: as §3
[15] = system: Rattus norvegicus; experiment: AUC(0 to infinity) in Sprague-Dawley rat at 0.1 mg/kg, po administered via gavage measured under fasted conditions by LC-MS/MS analysis; assay type: ADME, organism-based, Plasma; design: time infinity, dose 0.1 mg/kg, route oral; details: in vivo; procedure, shortened: as §1
[16] = system: Cynomolgus monkey; experiment: Clearance in cynomolgus monkey at 5 mg/kg, iv administered as bolus injection by LC-MS/MS analysis; assay type: ADME, organism-based, Macaca fascicularis; design: dose 5 mg/kg, route intravenous; details: in vivo
Procedure, shortened: (§4)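 Cynomolgus monkeys (n = 3) given a 5 mg/kg intravenous bolus via cephalic or saphenous vein. Dosing solution in 50 mM HEPES, TCEP-treated. Arterial cannula blood collected up to 9 days into heparin/NEM tubes. Plasma assayed by LC-MS/MS. Noncompartmental analysis.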

[17] = system: Rattus norvegicus; experiment: Elimination half life in Sprague-Dawley rat at 10 mg/kg, iv by LC-MS/MS analysis; assay type: ADME, organism-based; design: dose 10 mg/kg, route intravenous; details: in vivo
Procedure, shortened: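 Male Sprague-Dawley rats received a single IV dose of either 10 mg/kg parent drug (n = 6) or 5 mg/kg homodisulfide (n = 5), in 50 mM HEPES-buffered saline, pH 7.4. Blood was collected into NEM-containing heparinized tubes for up to 7 days. Parent drug and homodisulfide in plasma were quantified by LC-MS/MS. Terminal t1/2β was calculated as 0.693/λz.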

[18] = Half life in Sprague-Dawley rat at 10 mg/kg, iv administered as bolus injection measured under fasted conditions by LC-MS/MS analysis; assay type: ADME, organism-based; design: dose 10 mg/kg, route intravenous; details: in vivo
[19] = Tmax in cynomolgus monkey at 5 mg/kg, po by LC-MS/MS analysis; assay type: ADME, organism-based, Macaca fascicularis; design: dose 5 mg/kg, route oral; details: in vivo
Procedure, shortened: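 Cynomolgus monkeys (n=3) dosed at 5 mg/kg nominal, TCEP-treated 50 mM HEPES solution, either as i.v. bolus (cephalic or saphenous vein) or orally. Arterial cannula blood into heparin/NEM tubes for up to 9 days. Plasma parent and homodisulfide measured by LC-MS/MS; Tmax observed.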

[20] = system: Cynomolgus monkey; experiment: AUC(0 to infinity) in cynomolgus monkey at 5 mg/kg, iv administered as bolus injection by LC-MS/MS analysis; assay type: ADME, organism-based, Macaca fascicularis, Plasma; design: time infinity, dose 5 mg/kg, route intravenous; details: in vivo; procedure, shortened: as §4
[21] = Protein binding in Sprague-Dawley rat serum at 10 uM after 1 hr by LC-MS/MS analysis; assay type: ADME, cell-free; details: read-out: PB (converted)
Procedure, shortened: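 Serum from the named species spiked to 10 μM and held 1 h at 37°C, then ultrafiltered through a 5000 Da cutoff device (45 min, 37°C, 1800g). Filtrate and unfiltered serum extracted and measured by LC-MS/MS; % bound = 100 − (Cu/Cs × 100).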

[22] = Volume of distribution in Sprague-Dawley rat at 10 mg/kg, iv administered as bolus injection measured under fasted conditions by LC-MS/MS analysis; assay type: ADME, organism-based; design: dose 10 mg/kg, route intravenous; details: in vivo; procedure, shortened: as §3

remaining at 1 h, 10 µM [1]: > 90% | Vd/F [2]: 2.98 L/kg | AUC(0-t) [3]: 76100 ng·h/mL | bioavailability [4]: 23.7% | Vd/F [5]: 1.44 L/kg | Vd/F [6]: 1.65 L/kg | remaining at 1 h, 10 µM [7]: > 90% | half-life [9]: 23 h | Cmax [10]: 16200 ng/mL | CL/F [11]: 5 mL/min/kg | Tmax [12]: 0.58 h | CL/F [13]: 8.5 mL/min/kg | Vd [14]: 0.2 L/kg | AUC [15]: 605 ng·h/mL | CL [16]: 0.367 mL/min/kg | beta t1/2 [17]: 105 h | half-life [18]: 3.55 h | Tmax [19]: 0.42 h | AUC [20]: 63622.1 ng·h/mL | fraction unbound at 1 h, 10 µM [21]: 0.025 | Vd [22]: 1.43 L/kg
SMILES: O=C(O)c1cccc(-c2cccc(CCS)c2C(=O)O)c1
Time [8]: -1.9 s
